# Hits are enriched below; roughly 2.4% of the tested compounds scored in any of these assays.
# HNF4A DNA FP: change in binding of human HNF4 alpha to DNA; HNF4a-FITC DNA binding, fluorescence polarization, 1 h; 360,000 tested, 0.3% active; activity change, % at 10 µM; P41235; in the data active = activity change above about 30%, passing the limit was not always enough
# Neddyl block: blocks human cullin neddylation; inhibition, % at 25 µM; TR-FRET cullin neddylation, biochemical; 360,000 tested, 0.58% active; in the data active = inhibition above about 36%
# PREPL inhibitor: inhibitors of human prolyl oligopeptidase-like enzyme PREPL; inhibition, % at 5.96 µM; recombinant PREPL, fluorescence polarization activity-based probe; 320,000 tested, 0.68% active; Q4J6C6; in the data active = inhibition above about 43%;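 also: 0% = enzyme with DMSO and 100% = wells lacking enzyme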
# CSN inh: inhibitors of human CSN-mediated cullin deneddylation; Q92905; Purified CSN, SCF-Nedd8-OG deneddylation, fluorescence polarization; inhibition, % at 12.5 µM; 360,000 tested, 0.38% active; AID 651999;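 active = pattern-corrected inhibition above about 35%, with an unprinted fluorescence ratio check between 0.5 and 1.5, limit read from the data, passing the limit was not always enough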;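 also: 0% = enzyme with substrate and 100% = substrate without enzyme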
# Target sequence (Q92905 whole entry, looked up, one chain of several): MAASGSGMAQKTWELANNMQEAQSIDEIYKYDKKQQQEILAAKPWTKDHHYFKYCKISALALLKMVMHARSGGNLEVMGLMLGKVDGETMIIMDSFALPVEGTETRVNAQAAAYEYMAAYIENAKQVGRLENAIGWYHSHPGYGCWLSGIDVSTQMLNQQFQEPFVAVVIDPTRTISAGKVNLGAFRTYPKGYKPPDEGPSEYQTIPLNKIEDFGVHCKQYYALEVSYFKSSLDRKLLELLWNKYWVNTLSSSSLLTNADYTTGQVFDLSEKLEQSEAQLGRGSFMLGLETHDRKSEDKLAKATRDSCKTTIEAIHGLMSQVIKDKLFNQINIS
#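 Assay system: Purified human Csn5 enzyme expressed in HEK293T cells | Amount: Enzyme 0.24 nM | Measured by: Fluorescence polarization readout | Medium: Tris/NaCl/DTT buffer, pH 7.5 | Compound dosing: One concentration, 12.5 µM, 0.25% DMSO | Times: 90 min incubation of compound, enzyme and substrate at room temperature | Control set: no-enzyme wells high, enzyme-with-substrate wells low | Read-out: % inhibition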
# Rpn11 inh: blocks the human proteasome subunit Rpn11; 360,000 tested, 0.59% active; O00487; human 26S proteasome, Ub4-pepOG fluorescence polarization; 20S core pre-blocked with epoxomicin; inhibition, % at 20 µM;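 active = inhibition at 20 µM, scaled to each plate's controls, above about 33%, limit read from the data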
# Target sequence (O00487 whole entry, looked up): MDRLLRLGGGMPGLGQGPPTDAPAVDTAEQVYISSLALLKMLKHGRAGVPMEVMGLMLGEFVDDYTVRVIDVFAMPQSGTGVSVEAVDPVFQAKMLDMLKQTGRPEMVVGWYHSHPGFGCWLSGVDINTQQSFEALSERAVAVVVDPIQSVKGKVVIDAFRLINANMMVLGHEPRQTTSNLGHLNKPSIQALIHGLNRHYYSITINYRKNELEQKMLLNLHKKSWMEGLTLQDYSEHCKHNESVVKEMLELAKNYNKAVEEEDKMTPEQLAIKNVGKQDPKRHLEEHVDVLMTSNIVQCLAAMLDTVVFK
# TbMetRS inhib: Trypanosoma brucei MetRS inhibition | inhibition, % at 11.9 µM | 360,000 tested, 0.4% active | purified T. brucei MetRS, ATP depletion, Kinase-Glo luminescence;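 active = inhibition above a per-plate cutoff of the control wells' mean inhibition plus 3 SD, cut at about 5.5% in these data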;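 also: 0% = DMSO wells median and 100% = median of wells with control inhibitor compound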
#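 Material: parasite MetRS enzyme / Replication: singlicate, one well per compound / Signal: luminescence of leftover ATP / Schedule: 2 h aminoacylation at 25 °C after 15 min preincubation / Medium: HEPES-MgCl2-KCl buffer plus DTT, spermine, BSA, pyrophosphatase / Doses: 11.9 µM single point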
# Rpn11 inh conf: Rpn11 inhibition confirmation, single concentration | 1,900 tested, 29% active | purified human 26S proteasome, Ub4-pepOG fluorescence polarization; proteasome pretreated with epoxomicin | shares compounds with Rpn11 inh | inhibition, % at 20 µM
# MMP-2 inh: MMP-2 (human) inhibition counter-screen | inhibition, % at 20 µM | 1,900 tested, 4% active | shares compounds with Rpn11 inh | recombinant MMP-2, FRET peptide cleavage fluorescence;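 also: human MMP-2 activated beforehand with APMA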
# Thrombin FP: counter-screen for RPN11 inhibitors: inhibition of bovine thrombin; inhibition, % at 20 µM; shares compounds with Rpn11 inh; 1,900 tested, 13% active; bovine thrombin cleavage of Ub4-pepOG, fluorescence polarization;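 active = mean inhibition at least 40% at 20 µM, or signal 3 deviations below plate average, so some actives read negative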;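 also: plate controls were thrombin with DMSO for no effect and buffer wells lacking thrombin for full effect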
# The depositor's hits bear a star; x = no result shown; + = active, no number. Rule as the data show it, unless noted: active = inhibition above about 40%; inactive = the rest.
SMILES,HNF4A DNA FP,Neddyl block,PREPL inhibitor,CSN inh,Rpn11 inh,TbMetRS inhib,Rpn11 inh conf,MMP-2 inh,Thrombin FP
CCOC(=O)C1=C(O)/C(=C/c2ccc(-c3ccccc3C(=O)O)o2)SC1=Nc1ccc(OC)cc1,19,1,x,35,52*,-1,60*,12,41*
CCOCc1c(C(=O)Nc2ccccc2N2CCN(C)CC2)oc2ccccc12,3,17,x,0,-2,0,x,x,x
COc1cc(/C=C2\CCC/C(=C\c3ccc(O)c(OC)c3)C2=O)ccc1O,-3,3,11,5,23,0,x,x,x
Cc1ccc(N2C(=O)C3Sc4[nH]c(=O)sc4C(c4ccccc4)C3C2=O)cc1 (centres undefined),0,-2,14,2,6,0,x,x,x
Cc1cccc2c1c1ccc3c(c1n2C)C(=O)C=CC3=O,18,-21,x,12,42*,-1,12,-1,11
CCOc1cc(/C=C2/C(=N)N3C(=NC2=O)SN=C3S(=O)(=O)CC)ccc1OC(=O)c1ccco1,27,-72,36,30,56*,0,16,-5,4
CCOc1ccc(C2CC(c3ccccc3C)n3nc(N)nc3N2)cc1 (centres undefined),1,15,42,1,0,0,x,x,x
CNc1ccc2nnc(C(F)(F)C(F)(F)C(F)(F)F)n2n1,99,3,-11,-10,106*,1,-5,29,-15
C=CCNC(=O)/C(C#N)=C/c1c(N(Cc2ccccc2)Cc2ccccc2)nc2ccccn2c1=O,0,4,0,1,46*,0,19,21,12
O=C(Nc1nc(-c2ccccc2)cs1)c1ccco1,-3,-25,-10,3,2,0,x,x,x
CC1Cc2ccccc2N1Cc1nc2scc(-c3cccs3)c2c(=O)[nH]1 (centres undefined),5,8,8,1,2,0,x,x,x
O=C(NCc1ccccc1C(F)(F)F)c1cccc2c1C(=O)c1ccc(N3CCOCC3)cc1S2(=O)=O,17,-22,4,32,12,0,x,x,x
O=C(Nc1cc(C(F)(F)F)ccc1-n1cnc2ccccc21)c1ccccc1,-1,2,-2,1,4,0,x,x,x
N#C/C(=C\c1ccc(-c2ccccc2)cc1)c1nc(-c2ccco2)cs1,22,7,5,14,56*,0,-2,-14,-5
CCN(CC)c1ncnc2c1ncn2[C@H]1CN(Cc2ccccc2)C[C@@H](CO)O1,2,1,x,4,-3,0,x,x,x
COc1ccccc1Cc1c(-c2cccc(Br)c2)nc2c(C)cc(Br)cn12,12,-25,x,4,42*,0,15,-7,20
Cc1cccc(-n2nc3c(c2NC(=O)c2ccco2)CS(=O)C3)c1C (centres undefined),1,1,16,1,3,0,x,x,x
CSCCC(C(=O)Nc1c(C)cccc1C)n1c(-c2ccc(C(F)(F)F)cc2)nc2ccccc21 (centres undefined),0,-78,x,1,x,-1,x,x,x
CN(C)c1ccc(/C=C/c2nc3ccccc3s2)cc1,36*,16,12,18,49*,-1,32,-5,24
COc1ccc(/C=C2\SC(=S)N(CCCC(=O)Nc3cccc(C(=O)O)c3)C2=O)cc1OC,25,-30,8,17,54*,0,83*,-38,66*
Cc1ccc(C)c(NC(=S)/C(=C(\[O-])c2ccc(OC(F)F)cc2)[n+]2ccccc2)c1,-2,6,3,-5,11,0,x,x,x
CN(C)S(=O)(=O)c1ccc(C(=O)NCc2nc3ccccc3s2)cc1,-29,0,-8,-6,34*,0,5,-13,-13
Cc1ccc2oc(=O)c(/C=C(\O)c3cccs3)nc2c1,12,-14,-3,34,x,0,x,x,x
O=C(Nc1nc(-c2ccco2)cs1)c1ccccc1,12,4,4,8,45*,-1,-3,11,-11
COc1ccc(NCC(=O)Nc2ccc(Br)cc2F)c(OC)c1,-3,0,17,1,40*,0,3,-7,3
SMILES,HNF4A DNA FP,Neddyl block,PREPL inhibitor,CSN inh,Rpn11 inh,TbMetRS inhib,Rpn11 inh conf,MMP-2 inh,Thrombin FP
CC1C(=O)N(Cc2cn(Cc3ccco3)nn2)CCS(=O)(=O)N1Cc1ccc(-c2cccnc2)cc1 (centres undefined),-3,5,x,10,46*,0,-3,23,13
CC(=O)N1CC2(CC(c3ccccc3C(F)(F)F)=NO2)CN1c1ccc(Cl)cc1 (centres undefined),1,-6,x,-4,6,-1,x,x,x
CCN(C(=O)CSc1nnc(-c2ccccc2Br)o1)C1CCS(=O)(=O)C1 (centres undefined),-1,0,16,-1,-11,-1,x,x,x
CN(C(=O)c1cccs1)C1(C)CCS(=O)(=O)C1 (centres undefined),2,4,-5,2,3,-1,x,x,x
CC(=O)Oc1ccc(/C=N\NC(=O)c2cc3c(ccc4ccccc43)o2)cc1,13,19,6,22,129*,-1,56*,-202,-15
CCN(C(=O)CSc1nnc(-c2cccc(Cl)c2)n1N)c1c(N)n(Cc2ccccc2)c(=O)[nH]c1=O,0,4,x,2,-4,0,x,x,x
O=C(O)CCCN1C(=O)/C(=C/c2ccncc2)SC1=S,-7,-30,-5,1,7,0,x,x,x
Nc1nc2ccccc2n1C(=O)c1ccco1,12,10,x,-2,48*,-1,-5,-37,-14
O=C(NN1C(=O)/C(=C/C=C/c2ccco2)SC1=S)c1ccncc1,-46,16,17,46,77*,0,123*,55*,54*
Cc1ccc(C)c2c1[nH]c1ccccc12,-6,10,4,2,-2,0,x,x,x
COc1cccc(N(C(=O)c2snc(C(N)=O)c2N)C(C(=O)NCC2CCCO2)c2ccc(C)o2)c1 (centres undefined),0,27,0,3,-2,-1,x,x,x
CCC(C)(C)NC(=O)Cc1ccc(OC)c(OC)c1,0,-9,3,2,138*,-1,6,-15,-8
Cc1cc(SCC(=O)c2ccc(Cl)cc2)nc(=O)[nH]1,8,-15,0,8,37*,0,1,-14,-7

# Screening results: PubChem BioAssay, several laboratories
